# Data published in article PMC6138487 (British Journal of Clinical Pharmacology, 2018).
# Marks after values point to notes of the source that are not given here.
# Tests used:
# Type in all cases: in vivo, human
# [1] = tested on: serum high‐density lipoprotein cholesterol (HDL‐C); experiment: Serum HDL-C level, M-test
# [2] = tested on: serum low‐density lipoprotein cholesterol (LDL‐C); experiment: Serum LDL-C level, M-test; conditions: Day 8 and Day 14; P < 0.001 except 2.5 mg day^–1
# QTcF intervals = experiment: ECG QTcF evaluation; conditions: S-test and M-test, 2.5-20 mg
# Summary of the method: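 12-lead surface ECG in both single- and 14-day dosing tests. QT was Fridericia-corrected by experienced central-laboratory readers. ΔQTcF from baseline was calculated at each time point, and ΔΔQTcF versus placebo was estimated with 90% CI. Categorical counts: absolute QTcF >450, >480 and >500 ms; ΔQTcF >30 and >60 ms.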
# [3] = tested on: plasma 7α‐hydroxy‐4‐cholesten‐3‐one (C4); experiment: Plasma C4 level, M-test; conditions: Day 8 and Day 14; P < 0.001 except 2.5 mg day^–1
# [4] = tested on: patients with chronic constipation; experiment: Adverse events, M-test
# Summary of the method: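 Patients randomized 5:1 to test compound (2.5, 5, 10, 15 or 20 mg) or placebo. Oral tablet once daily before breakfast for 14 consecutive days, inpatient Day –2 to Day 21. AE type, severity and incidence were recorded with physical exams, vital signs, 12-lead ECG and laboratory tests. Proportions of patients with AEs were tabulated, and dose-dependency was tested by Cochran–Armitage trend test.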
# [5] = Pharmacokinetics of elobixibat; conditions: for AUC(0–t), back transformed LSM ratio breakfast/no breakfast / Cmax, back transformed LSM ratio breakfast/no breakfast: linear mixed effect model; for fe144h / Ae144h: urine 0-144 h; for fe144h: arithmetic mean; for Ae144h: geometric mean (CV)
# Summary of the method: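 Single oral dose, 2.5–20 mg, with or without breakfast, in crossover. Plasma was drawn predose and at 0.5–12 h on Days –1, 1, 7 and 8, plus daily. Urine was collected daily except Day 7. Analyte was measured by LC–MS/MS (LLOQ 10.0 pg ml–1). Noncompartmental analysis with linear trapezoidal AUC. Dose proportionality (no-breakfast regimen) was assessed by power model or ANOVA on log values. Food effect: mixed model, back-transformed LSM ratios.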
# [6] = 2.5 mg once daily 14 days (group n=10)
# [7] = 5 mg once daily 14 days (group n=10)
# [8] = 10 mg once daily 14 days (group n=9)
# [9] = 15 mg once daily 14 days (group n=10)
# [10] = 20 mg once daily 14 days (group n=10)
# [11] = single dose 2.5 mg, before breakfast
# [12] = single dose 2.5 mg, no breakfast
# [13] = single dose 5 mg, before breakfast
# [14] = single dose 10 mg, before breakfast
# [15] = single dose 10 mg, no breakfast
# [16] = single dose 15 mg, before breakfast
# [17] = single dose 15 mg, no breakfast
# [18] = single dose 20 mg, before breakfast
# [19] = single dose 20 mg, no breakfast
compound,measurement,setting,value
CCCCC1(CCCC)CN(c2ccccc2)c2cc(SC)c(OCC(=O)N[C@@H](C(=O)NCC(=O)O)c3ccccc3)cc2S(=O)(=O)C1 [elobixibat],"HDL‐C levels, trend",[1],no clear trend
same,LDL‐C AUEC compared to placebo (ANCOVA),[2],significantly greater reductions
same,"QTcF prolongation (>450 ms), categorical analysis",QTcF intervals,no QTcF prolongation
same,C4 AUEC relative to placebo (ANCOVA),[3],significantly greater
same,"AEs associated with gastrointestinal disorders, % of patients",[4]; [6],(80.0) %
same,"AEs associated with gastrointestinal disorders, n of patients",[4]; [6],8
same,"Any AEs, % of patients",[4]; [6],(80.0) %
same,"Any AEs, n of patients",[4]; [6],8
same,"abdominal distention, % of patients",[4]; [6],(30.0) %
same,"abdominal distention, n of patients",[4]; [6],3
same,"abdominal pain lower, % of patients",[4]; [6],(40.0) %
same,"abdominal pain lower, n of patients",[4]; [6],4
same,"abdominal pain upper, n of patients",[4]; [6],0
same,"diarrhoea, % of patients",[4]; [6],(10.0) %
same,"diarrhoea, n of patients",[4]; [6],1
same,"AEs associated with gastrointestinal disorders, % of patients",[4]; [7],(80.0) %
same,"AEs associated with gastrointestinal disorders, n of patients",[4]; [7],8
same,"Any AEs, % of patients",[4]; [7],(90.0) %
same,"Any AEs, n of patients",[4]; [7],9
same,"abdominal distention, % of patients",[4]; [7],(30.0) %
same,"abdominal distention, n of patients",[4]; [7],3
same,"abdominal pain lower, % of patients",[4]; [7],(30.0) %
same,"abdominal pain lower, n of patients",[4]; [7],3
same,"abdominal pain upper, % of patients",[4]; [7],(20.0) %
same,"abdominal pain upper, n of patients",[4]; [7],2
same,"diarrhoea, % of patients",[4]; [7],(40.0) %
same,"diarrhoea, n of patients",[4]; [7],4
same,"AEs associated with gastrointestinal disorders, % of patients",[4]; [8],(77.8) %
same,"AEs associated with gastrointestinal disorders, n of patients",[4]; [8],7
same,"Any AEs, % of patients",[4]; [8],(100.0) %
same,"Any AEs, n of patients",[4]; [8],9
same,"abdominal distention, % of patients",[4]; [8],(22.2) %
same,"abdominal distention, n of patients",[4]; [8],2
same,"abdominal pain lower, % of patients",[4]; [8],(33.3) %
same,"abdominal pain lower, n of patients",[4]; [8],3
same,"abdominal pain upper, % of patients",[4]; [8],(22.2) %
same,"abdominal pain upper, n of patients",[4]; [8],2
same,"diarrhoea, % of patients",[4]; [8],(44.4) %
same,"diarrhoea, n of patients",[4]; [8],4
same,"AEs associated with gastrointestinal disorders, % of patients",[4]; [9],(70.0) %
same,"AEs associated with gastrointestinal disorders, n of patients",[4]; [9],7
same,"Any AEs, % of patients",[4]; [9],(90.0) %
same,"Any AEs, n of patients",[4]; [9],9
same,"abdominal distention, % of patients",[4]; [9],(40.0) %
same,"abdominal distention, n of patients",[4]; [9],4
same,"abdominal pain lower, % of patients",[4]; [9],(40.0) %
same,"abdominal pain lower, n of patients",[4]; [9],4
same,"abdominal pain upper, n of patients",[4]; [9],0
same,"diarrhoea, % of patients",[4]; [9],(40.0) %
same,"diarrhoea, n of patients",[4]; [9],4
same,"AEs associated with gastrointestinal disorders, % of patients",[4]; [10],(90.0) %
same,"AEs associated with gastrointestinal disorders, n of patients",[4]; [10],9
same,"Any AEs, % of patients",[4]; [10],(90.0) %
same,"Any AEs, n of patients",[4]; [10],9
same,"abdominal distention, % of patients",[4]; [10],(60.0) %
same,"abdominal distention, n of patients",[4]; [10],6
same,"abdominal pain lower, % of patients",[4]; [10],(50.0) %
same,"abdominal pain lower, n of patients",[4]; [10],5
same,"abdominal pain upper, % of patients",[4]; [10],(20.0) %
same,"abdominal pain upper, n of patients",[4]; [10],2
same,"diarrhoea, % of patients",[4]; [10],(80.0) %
same,"diarrhoea, n of patients",[4]; [10],8
same,safety and tolerability,"[4]; once‐daily administration, female and male patients",safe and tolerated up to 20 mg
same,"plasma elobixibat concentration, range",[5]; 2.5-20 mg,picomolar range
same,quantity of drug excreted in the urine,"[5]; all dosing levels, both regimens",less than 0.01%
same,slope of the regression line (power model) for Ae144h,"[5]; no‐breakfast regimen, 2.5-20 mg, dose proportionality",0.9321
same,fraction of dose excreted in urine (fe) up to 144 h,"[5]; no‐breakfast regimen, all dosing groups (2.5-20 mg)",< 0.01%
same,t1/2 versus dose,"[5]; no‐breakfast regimen, P < 0.001, said to be apparent (LLOQ)",prolonged dose‐dependently
same,"AUC(0–t), back transformed LSM ratio breakfast/no breakfast",[5]; single dose 2.5 mg,0.1368
same,"Cmax, back transformed LSM ratio breakfast/no breakfast",[5]; single dose 2.5 mg,0.2448
same,"AUC(0–t), back transformed LSM ratio breakfast/no breakfast",[5]; single dose 5 mg,0.2318
same,"Cmax, back transformed LSM ratio breakfast/no breakfast",[5]; single dose 5 mg,0.2922
same,"AUC(0–t), back transformed LSM ratio breakfast/no breakfast",[5]; single dose 10 mg,0.1989
same,"Cmax, back transformed LSM ratio breakfast/no breakfast",[5]; single dose 10 mg,0.2531
same,"AUC(0–t), back transformed LSM ratio breakfast/no breakfast",[5]; single dose 15 mg,0.1884
same,"Cmax, back transformed LSM ratio breakfast/no breakfast",[5]; single dose 15 mg,0.2085
same,"AUC(0–t), back transformed LSM ratio breakfast/no breakfast",[5]; single dose 20 mg,0.2275
same,"Cmax, back transformed LSM ratio breakfast/no breakfast",[5]; single dose 20 mg,0.2240
same,fe144h,[5]; [11],0.0008 ^a %
same,Ae144h,[5]; [11],24.30 (72.9) ^a ng
same,fe144h,[5]; [12],0.0098%
same,Ae144h,[5]; [12],213.28 (59.5) ng
same,fe144h,[5]; [13],0.0021%
same,Ae144h,[5]; [13],107.50 (63.4) ng
same,fe144h,"[5]; single dose 5 mg, no breakfast",0.0077%
same,Ae144h,"[5]; single dose 5 mg, no breakfast",306.59 (38.8) ng
same,fe144h,[5]; [14],0.0016%
same,Ae144h,[5]; [14],139.38 (49.9) ng
same,fe144h,[5]; [15],0.0070%
same,Ae144h,[5]; [15],598.14 (67.8) ng
same,fe144h,[5]; [16],0.0013 ^a %
same,Ae144h,[5]; [16],188.43 (37.2) ^a ng
same,fe144h,[5]; [17],0.0070 ^a %
same,Ae144h,[5]; [17],873.09 (68.4) ^a ng
same,fe144h,[5]; [18],0.0021 ^a %
same,Ae144h,[5]; [18],384.85 (55.6) ^a ng
same,fe144h,[5]; [19],0.0088%
same,Ae144h,[5]; [19],1623.23 (41.5) ng
